In ChEMBL document CHEMBL5678817, “FTBMT, a Novel and Selective GPR52 Agonist, Demonstrates Antipsychotic-Like and Procognitive Effects in Rodents, Revealing a Potential Therapeutic Agent for Schizophrenia” (J Pharmacol Exp Ther, 2017):
Active and inactive are the calls of the source.

Assays:
[1] = organism: Homo sapiens; test: Inhibition of Ca2+ ATPase (unknown origin) at 10 uM relative to control
Outline: (§1)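 Single-point screen at 10 μM across receptor, ion channel and enzyme binding or activity assays. Expressed as percent inhibition versus control; negative values denote stimulation.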

[2] = molecular target: Carbonic anhydrase 2 (Homo sapiens) (UniProt P00918); test: Inhibition of Carbonic anhydrase II (unknown origin) at 10 uM relative to control; outline: as §1
[3] = molecular target: Prostaglandin G/H synthase 1 (Homo sapiens) (UniProt P23219); test: Inhibition of COX-1 (unknown origin) at 10 uM relative to control; outline: as §1
[4] = molecular target: Nitric oxide synthase 1 (Homo sapiens) (UniProt P29475); test: Inhibition of nNOS (unknown origin) at 10 uM relative to control
Nitric oxide synthase 1 (Homo sapiens), sequence (P29475 whole entry): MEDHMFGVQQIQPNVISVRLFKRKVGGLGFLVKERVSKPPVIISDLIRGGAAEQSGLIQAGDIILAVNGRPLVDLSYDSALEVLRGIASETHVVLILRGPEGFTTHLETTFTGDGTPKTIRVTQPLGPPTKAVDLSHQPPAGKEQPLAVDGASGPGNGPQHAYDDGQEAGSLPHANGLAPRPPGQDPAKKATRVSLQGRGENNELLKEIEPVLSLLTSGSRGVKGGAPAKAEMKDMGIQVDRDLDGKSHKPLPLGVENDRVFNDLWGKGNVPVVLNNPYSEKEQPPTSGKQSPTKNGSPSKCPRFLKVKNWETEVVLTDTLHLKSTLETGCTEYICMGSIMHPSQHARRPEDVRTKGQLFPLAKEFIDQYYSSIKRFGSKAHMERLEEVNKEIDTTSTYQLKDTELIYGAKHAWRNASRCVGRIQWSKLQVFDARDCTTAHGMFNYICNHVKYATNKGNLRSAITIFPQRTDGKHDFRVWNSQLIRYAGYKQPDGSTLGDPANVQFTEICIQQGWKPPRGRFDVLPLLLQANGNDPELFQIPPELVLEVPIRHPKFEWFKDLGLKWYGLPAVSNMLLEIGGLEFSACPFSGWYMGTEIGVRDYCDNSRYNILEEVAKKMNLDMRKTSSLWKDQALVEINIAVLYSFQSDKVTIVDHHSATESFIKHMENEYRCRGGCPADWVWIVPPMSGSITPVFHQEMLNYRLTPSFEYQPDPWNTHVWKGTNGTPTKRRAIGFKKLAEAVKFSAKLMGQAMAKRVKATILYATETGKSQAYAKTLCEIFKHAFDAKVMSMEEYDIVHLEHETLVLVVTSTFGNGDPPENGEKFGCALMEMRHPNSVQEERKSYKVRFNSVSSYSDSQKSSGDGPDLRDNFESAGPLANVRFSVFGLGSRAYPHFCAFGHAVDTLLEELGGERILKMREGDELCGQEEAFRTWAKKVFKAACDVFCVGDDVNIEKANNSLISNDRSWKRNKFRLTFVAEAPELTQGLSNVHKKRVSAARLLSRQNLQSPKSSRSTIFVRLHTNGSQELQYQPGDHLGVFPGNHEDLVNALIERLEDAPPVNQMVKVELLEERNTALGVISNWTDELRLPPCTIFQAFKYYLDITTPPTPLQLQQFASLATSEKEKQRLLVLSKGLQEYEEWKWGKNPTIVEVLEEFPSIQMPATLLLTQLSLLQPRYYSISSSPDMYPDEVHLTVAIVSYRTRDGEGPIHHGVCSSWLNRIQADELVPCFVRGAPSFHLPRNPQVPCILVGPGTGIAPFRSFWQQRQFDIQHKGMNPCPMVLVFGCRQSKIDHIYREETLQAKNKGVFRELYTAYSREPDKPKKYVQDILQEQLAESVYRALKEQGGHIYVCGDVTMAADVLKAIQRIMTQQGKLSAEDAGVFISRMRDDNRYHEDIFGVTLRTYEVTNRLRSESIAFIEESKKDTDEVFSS
Outline: (§2)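 Binding and enzyme panel run by an outside contractor against receptors, ion channels and enzymes. Each assay used a single 10 μM test concentration, and results are expressed as percent inhibition. A negative value means stimulation of receptor activity or activation of enzyme activity.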

[5] = molecular target: cGMP-specific 3',5'-cyclic phosphodiesterase (Homo sapiens) (UniProt O76074); test: Inhibition of PDE5 (unknown origin) at 10 uM relative to control
Outline: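 Enzyme activity assays from the same 98-target biochemical panel. Single test concentration of 10 µM. Read-out is % inhibition of enzyme activity relative to control; negative percentages indicate activation of the enzyme.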

[6] = molecular target: Alpha-1A adrenergic receptor (Homo sapiens) (UniProt P35348); test: Inhibition of Adrenergic alpha1 receptor (unknown origin) at 10 uM relative to control; outline: as §1
[7] = molecular target: Beta-3 adrenergic receptor (Homo sapiens) (UniProt P13945); test: Inhibition of Adrenergic beta3 (unknown origin) at 10 uM relative to control; outline: as §1
Beta-3 adrenergic receptor (Homo sapiens), sequence (P13945 whole entry, looked up): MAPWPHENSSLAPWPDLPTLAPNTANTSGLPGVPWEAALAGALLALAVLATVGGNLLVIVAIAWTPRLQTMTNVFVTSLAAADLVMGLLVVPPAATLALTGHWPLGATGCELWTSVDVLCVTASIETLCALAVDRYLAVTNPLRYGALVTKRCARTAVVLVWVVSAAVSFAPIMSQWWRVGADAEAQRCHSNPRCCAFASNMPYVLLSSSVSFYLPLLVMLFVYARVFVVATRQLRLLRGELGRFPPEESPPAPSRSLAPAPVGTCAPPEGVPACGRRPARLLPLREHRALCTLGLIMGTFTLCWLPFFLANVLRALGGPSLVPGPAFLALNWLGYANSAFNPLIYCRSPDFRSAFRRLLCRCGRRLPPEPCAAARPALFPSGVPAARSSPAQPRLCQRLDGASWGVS

[8] = molecular target: Androgen receptor (Homo sapiens) (UniProt P10275); test: Inhibition of Androgen receptor (unknown origin) at 10 uM relative to control; outline: as §1
[9] = molecular target: B1 bradykinin receptor (Homo sapiens) (UniProt P46663); test: Inhibition of Bradykinin B1 receptor (unknown origin) at 10 uM relative to control; outline: as §1
B1 bradykinin receptor (Homo sapiens), sequence (P46663 whole entry): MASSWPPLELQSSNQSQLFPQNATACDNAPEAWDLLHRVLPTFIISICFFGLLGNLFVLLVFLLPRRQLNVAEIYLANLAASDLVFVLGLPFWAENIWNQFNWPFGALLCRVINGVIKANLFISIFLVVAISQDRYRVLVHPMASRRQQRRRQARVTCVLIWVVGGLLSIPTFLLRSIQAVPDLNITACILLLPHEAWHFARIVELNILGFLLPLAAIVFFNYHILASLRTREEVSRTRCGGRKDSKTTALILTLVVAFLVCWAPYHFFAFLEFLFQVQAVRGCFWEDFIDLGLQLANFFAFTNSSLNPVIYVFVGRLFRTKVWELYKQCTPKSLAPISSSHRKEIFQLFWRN

[10] = molecular target: Voltage-gated L-type calcium channel (Homo sapiens, UniProt O60840+Q01668+Q13698+Q13936); test: Inhibition of Calcium channel L-type (unknown origin) at 10 uM in presence of dihydropyridine relative to control; assay type: protein assay; settings: probe dihydropyridine; outline: as §1
[11] = molecular target: Cannabinoid receptor 1 (Homo sapiens) (UniProt P21554); test: Inhibition of CB1 receptor (unknown origin) at 10 uM relative to control; outline: as §1
Cannabinoid receptor 1 (Homo sapiens), sequence (P21554 whole entry): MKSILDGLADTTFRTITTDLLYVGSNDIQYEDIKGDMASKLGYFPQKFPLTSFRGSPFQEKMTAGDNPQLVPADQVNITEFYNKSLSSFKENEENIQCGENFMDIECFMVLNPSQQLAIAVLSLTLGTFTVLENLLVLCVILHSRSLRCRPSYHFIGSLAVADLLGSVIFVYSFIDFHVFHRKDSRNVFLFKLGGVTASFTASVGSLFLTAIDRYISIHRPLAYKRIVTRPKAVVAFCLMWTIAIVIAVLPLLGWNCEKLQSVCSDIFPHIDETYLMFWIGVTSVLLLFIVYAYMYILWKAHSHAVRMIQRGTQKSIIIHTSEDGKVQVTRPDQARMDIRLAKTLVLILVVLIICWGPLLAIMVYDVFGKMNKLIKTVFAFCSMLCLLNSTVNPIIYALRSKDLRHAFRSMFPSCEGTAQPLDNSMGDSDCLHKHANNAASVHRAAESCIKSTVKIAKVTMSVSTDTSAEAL

[12] = molecular target: T1, GABA-A receptor; anion channel (Homo sapiens) (UniProt P14867+P47870+P18507+P28472+P48169+Q99928+Q9UN88+P34903+O00591+O14764+Q8N1C3+P18505+P78334+P47869+P31644+Q16445); test: Inhibition of GABAA receptor (unknown origin) at 10 uM relative to control; assay type: protein-complex assay
Outline: (§3)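 Part of a 98-target external biochemical selectivity panel that used radioligand/receptor binding-type assays. Compound tested once at 10 µM. Results are reported as % inhibition versus control; negative values mean stimulation of receptor activity.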

[13] = molecular target: T1, GABA-A receptor; anion channel (Homo sapiens); test: Inhibition of GABAA receptor (unknown origin) at 10 uM in presence of muscimol relative to control; assay type: protein-complex assay; outline: as §3
[14] = organism: Homo sapiens; test: Inhibition of non-selective GABAB receptor (unknown origin) at 10 uM relative to control; outline: as §2
[15] = organism: Homo sapiens; test: Inhibition of GABAB1A receptor (unknown origin) at 10 uM relative to control; outline: as §3
[16] = organism: Homo sapiens; test: Inhibition of Glutamate receptor (unknown origin) at 10 uM relative to control; outline: as §3
[17] = organism: Homo sapiens; test: Inhibition of Glutamate kainate receptor (unknown origin) at 10 uM relative to control; outline: as §3
[18] = molecular target: Growth hormone secretagogue receptor type 1 (Homo sapiens) (UniProt Q92847); test: Inhibition of Growth hormone secretagogue receptor (unknown origin) at 10 uM relative to control; outline: as §3
[19] = molecular target: Insulin receptor (Homo sapiens) (UniProt P06213); test: Inhibition of Insulin receptor (unknown origin) at 10 uM relative to control; outline: as §3
[20] = molecular target: Muscarinic acetylcholine receptor M1 (Homo sapiens) (UniProt P11229); test: Inhibition of Muscarinic M1 receptor (unknown origin) at 10 uM relative to control; outline: as §3
Muscarinic acetylcholine receptor M1 (Homo sapiens), sequence (P11229 whole entry): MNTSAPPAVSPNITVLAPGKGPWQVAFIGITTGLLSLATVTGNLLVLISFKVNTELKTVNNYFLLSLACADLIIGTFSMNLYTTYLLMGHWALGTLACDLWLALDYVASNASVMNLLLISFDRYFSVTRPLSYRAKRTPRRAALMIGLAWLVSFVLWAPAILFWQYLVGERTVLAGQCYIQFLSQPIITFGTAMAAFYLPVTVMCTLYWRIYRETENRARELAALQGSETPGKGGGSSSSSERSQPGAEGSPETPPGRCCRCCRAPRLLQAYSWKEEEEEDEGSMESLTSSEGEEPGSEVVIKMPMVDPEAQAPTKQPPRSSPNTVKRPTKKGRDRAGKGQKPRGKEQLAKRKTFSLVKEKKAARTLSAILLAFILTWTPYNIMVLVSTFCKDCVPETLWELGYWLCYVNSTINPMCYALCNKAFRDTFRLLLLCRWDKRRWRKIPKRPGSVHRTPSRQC

[21] = molecular target: Muscarinic acetylcholine receptor M3 (Homo sapiens) (UniProt P20309); test: Inhibition of Muscarinic M3 receptor (unknown origin) at 10 uM relative to control; outline: as §3
Muscarinic acetylcholine receptor M3 (Homo sapiens), sequence (P20309 whole entry, looked up): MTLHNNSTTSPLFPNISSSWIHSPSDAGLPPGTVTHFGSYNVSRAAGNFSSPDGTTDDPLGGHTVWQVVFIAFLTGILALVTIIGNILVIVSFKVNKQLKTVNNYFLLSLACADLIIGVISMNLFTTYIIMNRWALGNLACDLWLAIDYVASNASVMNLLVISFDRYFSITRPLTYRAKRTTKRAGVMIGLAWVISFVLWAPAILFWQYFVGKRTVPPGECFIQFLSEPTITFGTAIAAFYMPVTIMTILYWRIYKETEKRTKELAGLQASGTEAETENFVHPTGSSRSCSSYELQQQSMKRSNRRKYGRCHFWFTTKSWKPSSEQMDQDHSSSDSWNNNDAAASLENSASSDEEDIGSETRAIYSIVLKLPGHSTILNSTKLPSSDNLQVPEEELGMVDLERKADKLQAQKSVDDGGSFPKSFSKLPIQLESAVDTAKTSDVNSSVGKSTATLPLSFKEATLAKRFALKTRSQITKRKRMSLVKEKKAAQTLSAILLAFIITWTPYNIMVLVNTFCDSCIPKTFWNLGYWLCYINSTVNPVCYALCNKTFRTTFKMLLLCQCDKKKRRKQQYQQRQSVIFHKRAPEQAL

[22] = molecular target: Delta-type opioid receptor (Homo sapiens) (UniProt P41143); test: Inhibition of opioid delta receptor (unknown origin) at 10 uM relative to control; outline: as §2
[23] = molecular target: Small conductance calcium-activated potassium channel protein 2 (Homo sapiens) (UniProt Q9H2S1); test: Inhibition of SKCA2 (unknown origin) at 10 uM relative to control; outline: as §3
Small conductance calcium-activated potassium channel protein 2 (Homo sapiens), sequence (Q9H2S1 whole entry): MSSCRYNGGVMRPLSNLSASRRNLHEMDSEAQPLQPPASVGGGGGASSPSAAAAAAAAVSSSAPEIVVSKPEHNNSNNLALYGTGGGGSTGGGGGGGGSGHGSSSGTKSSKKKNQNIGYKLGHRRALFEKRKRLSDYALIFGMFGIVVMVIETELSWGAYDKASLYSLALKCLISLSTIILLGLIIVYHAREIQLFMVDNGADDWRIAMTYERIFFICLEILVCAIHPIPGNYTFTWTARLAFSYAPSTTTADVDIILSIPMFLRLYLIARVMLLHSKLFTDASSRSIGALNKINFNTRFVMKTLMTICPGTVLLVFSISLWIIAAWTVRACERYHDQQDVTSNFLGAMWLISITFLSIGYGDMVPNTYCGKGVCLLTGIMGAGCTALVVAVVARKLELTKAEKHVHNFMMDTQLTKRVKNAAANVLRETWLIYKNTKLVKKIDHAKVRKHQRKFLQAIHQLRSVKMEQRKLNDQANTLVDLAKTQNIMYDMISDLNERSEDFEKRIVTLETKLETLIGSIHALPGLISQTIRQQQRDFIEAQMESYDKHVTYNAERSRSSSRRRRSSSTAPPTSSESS

[24] = molecular target: 5-hydroxytryptamine receptor 2B (Homo sapiens) (UniProt P41595); test: Inhibition of Serotonin 5-HT2B receptor (unknown origin) at 10 uM relative to control; outline: as §3
[25] = molecular target: Substance-P receptor (Homo sapiens) (UniProt P25103); test: Inhibition of Tachykinin NK1 receptor (unknown origin) at 10 uM relative to control; outline: as §2
Substance-P receptor (Homo sapiens), sequence (P25103 whole entry): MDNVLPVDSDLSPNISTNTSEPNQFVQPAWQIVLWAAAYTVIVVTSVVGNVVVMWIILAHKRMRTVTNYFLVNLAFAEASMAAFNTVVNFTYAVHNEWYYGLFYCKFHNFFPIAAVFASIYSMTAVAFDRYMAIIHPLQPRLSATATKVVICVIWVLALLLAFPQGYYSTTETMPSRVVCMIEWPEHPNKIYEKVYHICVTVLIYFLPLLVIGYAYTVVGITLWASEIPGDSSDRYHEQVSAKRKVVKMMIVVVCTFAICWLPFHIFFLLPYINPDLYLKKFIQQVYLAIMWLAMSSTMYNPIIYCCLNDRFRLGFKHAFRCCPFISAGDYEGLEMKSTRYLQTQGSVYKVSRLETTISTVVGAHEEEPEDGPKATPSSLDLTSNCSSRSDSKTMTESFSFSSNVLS

[26] = molecular target: Sodium-dependent noradrenaline transporter (Homo sapiens) (UniProt P23975); test: Inhibition of Norepinephrine transporter (unknown origin) at 10 uM relative to control; outline: as §3
[27] = molecular target: G protein-coupled receptor 52 (Rattus norvegicus) (UniProt A0A8I5ZQK1); test: Agonist activity at GPR52 in rat Striatal neuron assessed as increase in NMDA-stimulated GABA release […] followed by NMDA-stimulation and measured after 20 mins by scintillation counter analysis; assay type: cell-based; settings: filed as agonist, time 60.0 min
[28] = test system: Mus musculus; test: Antipsychotic activity in GPR52 knockout mouse assessed as increase in phosphorylated CREB level in striatum at 30 mg/kg, po incubated for 60 mins by ELISA analysis; assay type: functional, organism-based
[29] = Toxicity in ICR mouse assessed as catelepsy upto 100 mg/kg, po measured for 60 mins by bar test; assay type: organism-based; settings: in vivo, 1 h
Outline: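 Male ICR mice (6–7 weeks) were dosed orally 60 min before testing. Forepaws were placed on a 2 mm bar set 6.5 cm high, and time on the bar was recorded with a 30 s cutoff. Each mouse was tested three times and the times averaged. n = 5–6.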

[30] = test system: Rattus norvegicus; test: Pro-cognitive activity in Long-Evans rat at10 mg/kg, po measured after 1 hr by radial arm maze test; assay type: functional, organism-based; settings: dose 10.0 mg/kg
Outline: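 Male Long-Evans rats (9 weeks) were trained on the radial arm maze until they made fewer than two errors on two consecutive days. Errors were re-entries into arms or uneaten pellets, within 5 min. Oral 10 mg/kg or vehicle was given 1 h pretest, and MK-801 0.08 mg/kg s.c. or saline 30 min pretest. Scoring was blinded. n = 8–14.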

[31] = test system: Mus musculus; test: Antipsychotic activity in C57BL/6N mouse assessed as increase in c-fos positive cells in medial prefrontal cortex at 30 mg/kg, po measured for 2 hrs by immunohistochemistry analysis; assay type: functional, organism-based
[32] = test system: Mus musculus; test: Pro-cognitive activity in GPR52 knockout C57BL/6N mouse assessed as increase in c-fos gene expression in hippocampus at 30 mg/kg, po measured after 2 hrs […]; assay type: functional, organism-based

SMILES: Cc1cc(-n2nc(Cc3cc(F)cc(C(F)(F)F)c3)nc2C)ccc1C(N)=O [TP-024]
- inhibition [1]: -1%
- inhibition [2]: 4%
- inhibition [3]: -1%
- inhibition [4]: 11%
- inhibition [5]: 24%
- inhibition [6]: 3%
- inhibition [7]: 0%
- inhibition [8]: 5%
- inhibition [9]: -5%
- inhibition at 10 µM [10]: -2%
- inhibition [11]: -4%
- inhibition [12]: 2%
- inhibition [13]: -1%
- inhibition [14]: 0%
- inhibition [15]: 5%
- inhibition [16]: 2%
- inhibition [17]: 2%
- inhibition [18]: 0%
- inhibition [19]: -9%
- inhibition [20]: 4%
- inhibition [21]: -6%
- inhibition [22]: 4%
- inhibition [23]: -1%
- inhibition [24]: 6%
- inhibition [25]: 4%
- inhibition [26]: 10%
- Activity [27]: Active
- Activity [28]: inactive
- Activity [29]: Non-Toxic
- Activity [30]: Active
- Activity [31]: Active
- Activity [32]: inactive
